Laboratory results taken from ChEMBL document CHEMBL1128732, “Synthesis and anticonvulsant activity of N-benzylpyrrolo[2,3-d]-, -pyrazolo[3,4-d]-, and -triazolo[4,5-d]pyrimidines: imidazole ring-modified analogues of 9-(2-fluorobenzyl)-6-(methylamino)-9H-purine” (J Med Chem, 1995).

Assays:
[1] = tested on: Rattus norvegicus; assay: The compound was tested for anticonvulsant activity against maximal electroshock-induced seizures after intraperitoneal administration in rats; format: functional
In short: (§1)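 Male Wistar rats (Charles River) challenged with maximal electroshock. ED50 is the dose protecting 50% of animals against the hind limb extensor component, calculated by the Miller–Tainter method. With standard error: at least 12 animals per dose level, four doses per compound. Without standard error: three doses, six animals per point. Some compounds were given as the hydrochloride.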

[2] = tested on: Rattus norvegicus; assay: The compound was tested for anticonvulsant activity against maximal electroshock-induced seizures after peroral administration in rats; format: functional; in short: as §1
[3] = Partition coefficient (logP); format: physicochemical; conditions: octanol/water
In short: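 Octanol–water partition measured with a carbonate-buffered aqueous phase adjusted to pH 10.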

[4] = pKa value of the compound; format: physicochemical

| SMILES | ED50 ([1]; Rattus norvegicus, ip) | ED50 [1] | ED50 ([2]; Rattus norvegicus, po) | other results |
| --- | --- | --- | --- | --- |
| Nc1ncnc2c1cnn2Cc1ccccc1 | > 25 mg/kg |  |  |  |
| CN(C)c1ncnc2c1ccn2Cc1ccccc1F |  | 11 mg/kg |  | ED50 [2]: 12 mg/kg |
| CNc1ncnc2c1cnn2Cc1ccccc1 | 7 mg/kg |  | 15 mg/kg |  |
| CNc1ncnc2c1nnn2Cc1ccccc1F | 3 mg/kg |  | 8 mg/kg | logP [3]: 2.05; pKa [4]: 2.49 |
| Nc1ncnc2c1cnn2Cc1ccccc1F | 8 mg/kg |  | 14 mg/kg |  |
| c1ccc(Cn2ccc3c(NC4CC4)ncnc32)cc1 | 36 mg/kg |  |  |  |
| Fc1ccccc1Cn1ccc2c(NC3CC3)ncnc21 | > 50 mg/kg |  |  |  |
| CNc1ncnc2c1cnn2Cc1ccccc1F | 6 mg/kg |  | 8 mg/kg | logP [3]: 1.94; pKa [4]: 4.4 |
| CNc1ncnc2c1ccn2Cc1ccccc1F | 6 mg/kg |  | 12 mg/kg | logP [3]: 2.11; pKa [4]: 5.56 |
| Nc1ncnc2c1nnn2Cc1ccccc1F | > 25 mg/kg |  |  |  |
| CN(C)c1ncnc2c1ccn2Cc1ccccc1 |  | 15 mg/kg |  |  |
| Nc1ncnc2c1ncn2Cc1ccccc1F |  | 4.5 mg/kg |  | ED50 [2]: 12 mg/kg |
| CNc1ncnc2c1ncn2Cc1ccccc1F [BW-A78U] |  | 1.7 mg/kg |  | ED50 [2]: 2.5 mg/kg |
| O=C1NC(=O)C(c2ccccc2)(c2ccccc2)N1 [PHENYTOIN] |  | 10 mg/kg |  | ED50 [2]: 20 mg/kg |
